In PMC12808237 (Nature Communications, 2025):
Blank lines part the entries; values can stand above or below the compound they belong to.

Tests used:
[1] = target: T1, MITF(217-296) (Homo sapiens, UniProt O75030); assay: 19F NMR reporter assay; format: binding
T1 sequence (O75030 217-296 isoform O75030-9): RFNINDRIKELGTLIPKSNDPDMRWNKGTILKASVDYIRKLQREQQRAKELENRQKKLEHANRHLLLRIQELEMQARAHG

[2] = target: T1, MITF(217-296); assay: Protein-observed NMR titration; format: binding
[3] = target: T2, MITF(180-296) (Homo sapiens, UniProt O75030); assay: Surface plasmon resonance; format: binding; details: 25 °C
T2 sequence (O75030 287-403): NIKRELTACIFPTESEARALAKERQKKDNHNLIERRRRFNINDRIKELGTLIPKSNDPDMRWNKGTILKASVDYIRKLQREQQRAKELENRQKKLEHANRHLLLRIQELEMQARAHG
In short: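 MITF(180-296), biotinylated via C-terminal Avi-tag, was captured on a streptavidin chip at 6 µg mL-1 to ~3000 RU. Run at 25 °C in 25 mM Tris-HCl pH 7.5, 150 mM NaCl, 0.05% Tween 20, 3 mM EDTA, 0.5 mM TCEP, 10 mM L-arginine, 3% DMSO. Test compound was injected as a 2- or 3-fold series at 60 µL min-1 (60 s association, 150 s dissociation). Double-referenced data were fitted globally to a 1:1 model for kon, koff and KD.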

[4] = target: T3, MITF(180-296) (Homo sapiens, UniProt O75030); assay: Isothermal titration calorimetry; format: binding; details: 25 °C, n = 2, mean ± SD
T3 sequence (O75030 300-403 limits assumed): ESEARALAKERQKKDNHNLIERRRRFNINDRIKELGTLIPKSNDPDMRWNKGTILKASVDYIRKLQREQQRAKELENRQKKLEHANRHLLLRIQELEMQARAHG
In short: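 Run at 25 °C in high-feedback mode. Buffer: 25 mM Tris-HCl pH 7.5, 150 mM NaCl, 10 mM L-arginine, 3 mM EDTA, 0.5 mM TCEP. Cell held 12 µM purified dimeric wild-type avi-tagged MITF(180-296), dialysed twice at 4 °C, with 2% DMSO. Syringe held 182–220 µM test compound diluted from DMSO. Duplicates were fitted with automatic baseline/integration; reported as mean ± SD.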

[5] = target: MYC/MAX (Homo sapiens, UniProt P01106+P61244); assay: NMR chemical shift perturbation; format: binding
Sequence of MYC/MAX (P01106 368-449): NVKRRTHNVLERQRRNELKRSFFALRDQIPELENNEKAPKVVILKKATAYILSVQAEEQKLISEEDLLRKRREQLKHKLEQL
Sequence of MYC/MAX (P61244 22-102): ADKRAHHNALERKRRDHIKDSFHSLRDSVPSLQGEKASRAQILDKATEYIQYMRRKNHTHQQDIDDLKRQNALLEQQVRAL

[6] = tested on: melanoma cell lines; details: cited from earlier work
[7] = tested on: MITF-dependent target genes; details: cited from earlier work
[8] = target: T3, MITF(180-296); assay: Nano differential scanning fluorimetry; format: binding; details: nanoDSF, compound at 50 μM
In short: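 Wild-type MITF(180-296) was spun 16,000 × g, 10 min, 4 °C, then used at 0.3 mg mL-1 final in 50 mM HEPES pH 8, 300 mM NaCl, 5% glycerol, 1 mM TCEP. Test compound 50 μM final, 3% DMSO; DMSO for apo. Shaken 30 min at RT and re-spun. Heated 20–95 °C at 0.5 °C min-1; 280 nm excitation, 330/350 nm emission. Duplicates.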

[9] = tested on: MITF(180-296) A264C; assay: ITC with MITF variant A264C; format: binding, human; details: 25 °C
[10] = tested on: MITF(180-296) R263A; assay: ITC with MITF variant R263A; format: binding, human; details: 25 °C
[11] = tested on: MITF(180-296) Q261A; assay: ITC with MITF variant Q261A; format: binding, human; details: 25 °C
[12] = KD (MITF NMR KD), protein-observed NMR titration
[13] = SPR KD,eq, equilibrium affinity

Compound: O=C(O)c1[nH]c2ccc(Cl)cc2c1-c1ccccc1 [compound 3]
- ligand efficiency ([1]; from NMR affinities): 0.25
- Kd [2, 12]: 327 µM

Compound: O=C(O)c1[nH]c2ccc(Cl)cc2c1-c1ccc(F)cc1 [compound 5]
- Kd [2, 12]: 104 µM

Compound: NS(=O)(=O)c1ccc(NC2=CC(=O)c3ccccc3C2=O)cc1 [ML329]
- effect on survival of melanoma cell lines [6]: negatively impact survival of melanoma cell lines
- effect on MITF-dependent target genes [7]: induce downregulation of a subset of MITF-dependent target genes

Compound: O=C(O)c1cc2cc(F)ccc2n1-c1ccc(F)cc1 [compound 1]
- Kd ([2]; KD, protein-observed NMR titrations): 1000 µM

Further lines, with some results ahead:

- Kd [3, 13]: 8 µM
- ITC KD [4]: low-μM range
- Ki [1]: 2.6 µM
- improved binding affinity compared to compound 3 ([1]; Ki of 6 versus KD of 3): > 100 fold
- Kd [5]: > 200 µM
Compound: O=C(O)c1cc2ccc(C#CC3(O)CCCCC3)cc2n1-c1ccccc1 [compound 6]

- Kd [3, 13]: 4 µM
- ITC KD [4]: low-μM range
- Kd [5]: > 200 µM
Compound: Cc1cc(C#CC2(O)CCCCC2)cc2c1cc(C(=O)O)n2-c1ccccc1 [compound 7]

- Kd [3, 13]: 1.9 µM
- Kd ([3]; kinetic affinity constant (KD,kin), SPR, from kon and koff): 1.8 µM
- Kd ([4]; ITC KD): 0.47 ± 0.17 µM
- -TΔS ([4]; ITC): 2.96 ± 2.08 kcal/mol
- ΔG ([4]; ITC): -8.63 ± 0.21 kcal/mol
- ΔH ([4]; ITC): -11.8 ± 1.55 kcal/mol
- thermal stabilization of MITF [8]: 3.4 °C
Compound: O=C(O)c1cc2ccc(C#CC3(O)CCCCC3)cc2n1-c1cccc(Cl)c1 [compound 8]
- binding to MITF variant by ITC [9]: significant disruption of binding interactions
- binding to MITF variant by ITC [10]: significant disruption of binding interactions
- binding to MITF variant by ITC [11]: significant disruption of binding interactions
